{"data": "Experimental data pooled from the literature", "note": "Each line is one published result; the experiments were not run side by side. pIC50: −log10 of the molar value."}
{"SMILES": "COc1ccc2c(=O)n(C)c(-c3ccccc3)nc2c1", "test system": "male Sprague-Dawley rat, lung", "setting": "oral, 30 mg/kg, 2 h", "quantity": "concentration", "value": "2.13 ng/mL"}
{"SMILES": "C[C@@H]1Cn2ncc(-c3ccc(C(=O)N4CCCc5ccccc54)cc3)c2CN1C(=O)[C@H](C)c1ccccc1", "tested on": "Broad substrate specificity ATP-binding cassette transporter ABCG2 (ABCG2, Homo sapiens, UniProt Q9UNQ0)", "test system": "dog, MDCK-MDR1", "quantity": "Papp B→A", "value": "13.4 ×10⁻⁶ cm/s"}
{"SMILES": "CCc1cc(-c2noc(-c3cc(OC)nc(C4CCCC4)c3)n2)cc(C)c1OC[C@@H](O)CO", "test system": "Wistar rat, plasma", "setting": "oral, 0.3 mg/kg, 3 h, single dose", "quantity": "concentration", "value": "16.7 ng/mL"}
{"SMILES": "O=C(O)c1cc(Br)c(O)c(Br)c1", "tested on": "K562", "assay": "cell growth or viability", "quantity": "pIC50", "value": "< 3.36"}
{"SMILES": "COc1cccc(-c2n[nH]c(SCc3ccccn3)n2)c1OC", "test system": "female Sprague-Dawley rat, plasma", "setting": "intravenous, 1 mg/kg, 10 min, single dose", "quantity": "concentration", "value": "2680 ng/mL"}
{"SMILES": "Cc1cc2cc(O)cc(O)c2c(=O)o1", "tested on": "K562", "assay": "cell growth or viability", "quantity": "pIC50", "value": 4.72}
{"SMILES": "CCOC(=O)[C@@]12C[C@@H]1[C@@H](n1ccc3c(NC)nc(C#Cc4ccc(Cl)s4)nc31)[C@H](O)[C@@H]2O", "test system": "male Sprague-Dawley rat, plasma", "setting": "oral, 1 mg/kg, 15 min", "quantity": "concentration", "value": "5.75 ng/mL"}
{"SMILES": "COc1cc(/C=N\\NC(=O)c2ccc(Br)cc2)ccc1OC(=O)c1cccs1", "tested on": "K562", "assay": "cell growth or viability", "quantity": "pIC50", "value": 4.49}
{"SMILES": "Cc1noc(C)c1Cn1cc(N2C(=O)CN(Cc3cccc(O)c3)C2=O)cn1", "test system": "male Sprague-Dawley rat, plasma", "setting": "oral, 100 mg/kg, 1 h", "quantity": "concentration", "value": "30.5 ng/mL"}
